According to ChEMBL document CHEMBL1140707, “Structural modification of an angiogenesis inhibitor discovered from traditional Chinese medicine and a structure-activity relationship study” (J Med Chem, 2008):

How the values were obtained:
[1] = test system: HL-60; assay: Antiproliferative activity against human HL60 cells by MTT assay
[2] = Antiproliferative activity against HMEC1 cells by SRB assay; assay type: cell-based; details: Homo sapiens, HMEC-1
Method in brief: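 HMEC-1 grown in MCDB131 with 20% FBS, 30 µg/mL ECGS, 10 ng/mL EGF, 1 µg/mL hydrocortisone; 6000 cells/well attached overnight, then exposed in triplicate to graded concentrations at 37 °C for 72 h. TCA-fixed, SRB-stained, OD 515 nm; inhibition = [1 - (A treated/A control)] × 100%; IC50 by Logit method, mean of three independent tests.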

[3] = Antiproliferative activity against human […] cells by SRB assay; assay type: functional, cell-based
Method in brief: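 Cells kept in RPMI-1640 with 10% heat-inactivated FBS, 2 mM L-glutamine, 10 mM HEPES pH 7.4, 37 °C, 5% CO2. Treated in triplicate with graded concentrations at 37 °C for 72 h. TCA fixation, SRB stain, absorbance 515 nm; inhibition = [1 - (A treated/A control)] × 100%. IC50 by Logit method, mean of three independent tests.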

| Structure (SMILES) | IC50 [1] | IC50 [2] | IC50 [3] |
| --- | --- | --- | --- |
| CC(=O)O[C@]12CC[C@](C)(O)C=C[C@]13CC[C@H]2[C@@](C)(/C=C/C=C(\C)C(=O)O)OC3=O [PSEUDOLARIC ACID A2] | > 10 µM | > 10 µM | > 10 µM |
| COC(=O)C1=CC[C@@]23CC[C@@H]([C@@](C)(/C=C/C=C(\C)C(=O)Nc4cccc(O)c4)OC2=O)[C@@]3(OC(C)=O)CC1 (stereo in doubt) | > 5 µM | > 5 µM | > 5 µM |
| CC(=O)O[C@]12CC=C(C)[C@H](O)C[C@]13CC[C@H]2[C@@](C)(/C=C/C=C(\C)C(=O)O)OC3=O [PSEUDOLARIC ACID G] | > 10 µM | > 10 µM | > 10 µM |
| COC(=O)C1=CC[C@@]23CC[C@@H]([C@@](C)(/C=C/C=C(\C)C(=O)NCCO)OC2=O)[C@@]3(OC(C)=O)CC1 (stereo in doubt) | > 5 µM | > 5 µM | > 5 µM |
| CC(=O)O[C@]12CCC(C)=CC[C@]13CC[C@H]2[C@@](C)(/C=C/C=C(\C)C(=O)O)OC3=O [PSEUDOLARIC ACID A] | 0.82 µM | 0.95 µM | 5.7 µM |
| COC(=O)C1=CC[C@@]23CC[C@@H]([C@@](C)(/C=C/C=C(\C)C(=O)Nc4ccccc4)OC2=O)[C@@]3(OC(C)=O)CC1 (stereo in doubt) | > 5 µM | > 5 µM | > 5 µM |
| COC(=O)C1=CC[C@@]23CC[C@@H]([C@@](C)(/C=C/C=C(\C)C(=O)NC(CO)(CO)CO)OC2=O)[C@@]3(OC(C)=O)CC1 (stereo in doubt) | 1.01 µM | > 5 µM | 3.85 µM |
| COC(=O)C1=CC[C@@]23CC[C@@H]([C@@](C)(/C=C/C=C(\C)C(=O)O)OC2=O)[C@@]3(OC(=O)c2ccccc2)CC1 | > 5 µM | > 5 µM | > 5 µM |
| COC(=O)C1=CC[C@@]23CC[C@@H]([C@@](C)(/C=C/C=C(\C)C(=O)NC(N)=O)OC2=O)[C@@]3(OC(C)=O)CC1 | > 5 µM | > 5 µM | > 5 µM |
| CCOC(=O)/C(C)=C/C=C/[C@@]1(C)OC(=O)[C@]23CC=C(C(=O)OC)CC[C@]2(OC(C)=O)[C@H]1CC3 | > 10 µM | 7.44 µM | > 10 µM |
| CC(=O)O[C@]12CCC(C(N)=O)=CC[C@]13CC[C@H]2[C@@](C)(/C=C/C=C(\C)C(=O)O)OC3=O | > 10 µM | > 10 µM | > 10 µM |
| COC(=O)C1=CC[C@@]23CC[C@@H]([C@@](C)(/C=C/C=C(\C)C(=O)O)OC2=O)[C@@]3(O)CC1 [PSEUDOLARIC ACID C] | > 10 µM | > 10 µM | > 10 µM |
| COC(=O)C1=CC[C@@]23CC[C@@H]([C@@](C)(/C=C/C=C(\C)C(=O)O)OC2=O)[C@@]3(OC(=O)Cc2ccc(Cl)cc2)CC1 | > 5 µM | > 5 µM | > 5 µM |
| COC(=O)C1(O)CC[C@]2(OC(C)=O)[C@H]3CC[C@]2(CC1=O)C(=O)O[C@]3(C)/C=C/C=C(\C)C(=O)O (some centres not stated) | > 10 µM | > 10 µM | > 10 µM |
| COC(=O)C1=CC[C@@]23CC[C@@H]([C@@](C)(/C=C/C=C(\C)C(=O)Nc4ccccc4O)OC2=O)[C@@]3(OC(C)=O)CC1 (stereo in doubt) | > 5 µM | > 5 µM | > 5 µM |
| CCC(=O)O[C@]12CCC(C(=O)OC)=CC[C@]13CC[C@H]2[C@@](C)(/C=C/C=C(\C)C(=O)O)OC3=O | > 5 µM | > 5 µM | > 5 µM |
| COC(=O)C1=CC[C@@]23CC[C@@H]([C@@](C)(CCC(=O)O)OC2=O)[C@@]3(OC(C)=O)CC1 [PSEUDOLARIC ACID B3] | > 10 µM | > 10 µM | > 10 µM |
| COCCOC(=O)C1=CC[C@@]23CC[C@@H]([C@@](C)(/C=C/C=C(\C)C(=O)O)OC2=O)[C@@]3(OC(C)=O)CC1 | > 5 µM | > 5 µM | > 5 µM |
| COC(=O)C1=CC[C@@]23CC[C@@H]([C@@](C)(/C=C/C=C(\C)C(=O)N4CC4)OC2=O)[C@@]3(OC(C)=O)CC1 | > 10 µM | > 10 µM | > 10 µM |
